Here are results for 12 molecules from ChEMBL document CHEMBL1137299, “Elucidation of the bioactive conformation of the N-substituted trans-3,4-dimethyl-4-(3-hydroxyphenyl)piperidine class of mu-opioid receptor antagonists” (J Med Chem, 2006).

Test [1] concerns the target T1, Kappa-type opioid receptor (Homo sapiens, UniProt P41145). The experiment in a line: Displacement of [3H]diprenorphine from human cloned kappa opioid receptor expressed in CHO cells. It is filed as cell-based. On the technique in general: In a radioligand displacement assay an active substance lowers the binding of a labelled ligand.
Test [2] addresses T2, Mu-type opioid receptor (Homo sapiens, UniProt P35372). The experiment in a line: Antagonist activity against human cloned mu opioid receptor expressed in CHO cells assessed as inhibition of loperamide-stimulated [35S]GTP-gamma-S binding. It is filed as functional, cell-based. A general note: GTPγS is a poorly hydrolysed GTP analogue; its binding reports G protein activation.

The target in test [3] is T2, Mu-type opioid receptor. The test is described as follows: Displacement of [3H]diprenorphine from human cloned mu opioid receptor expressed in CHO cells. It is filed as cell-based.
The target of test [4] is T3, Delta-type opioid receptor (Homo sapiens, UniProt P41143). The experiment in a line: Inhibition of [3H]diprenorphine binding to human cloned delta opioid receptor expressed in CHO cells at 10 uM. It is filed as cell-based. The method, boiled down:
(§1)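 Membranes from CHO cells stably expressing human δ, κ or μ receptor (10-80 µg protein) incubated with [3H]diprenorphine (0.5-1.0 nM) and competitor at 10 µM. Buffer: 50 mM Tris-HCl pH 7.8, 1 mM EGTA, 5 mM MgCl2, protease inhibitors. 60 min at room temperature, then GF/B filtration and scintillation counting. Nonspecific binding was defined with 10 µM naloxone. Read-out was % inhibition of specific binding.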

In test [5] the target is T3, Delta-type opioid receptor. The experiment in a line: Antagonist activity against human cloned delta opioid receptor expressed in CHO cells assessed as inhibition of […]-stimulated [35S]GTP-gamma-S binding. It is filed as functional, cell-based. In a few lines:
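In receptor-expressing CHO membranes (50-100 µg protein), antagonist was added to mixtures containing […] agonist. Incubated 1 h at room temperature, then centrifuged; bound radioactivity was counted by scintillation.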

Test [6] deals with T3, Delta-type opioid receptor. The experiment in a line: Displacement of [3H]diprenorphine from human cloned delta opioid receptor expressed in CHO cells. It is filed as cell-based.
The target in test [7] is T1, Kappa-type opioid receptor. The experiment in a line: Antagonist activity against human cloned kappa opioid receptor expressed in CHO cells assessed as inhibition of […]-stimulated [35S]GTPgammaS binding. It is filed as functional, cell-based.
The target of test [8] is T2, Mu-type opioid receptor. The experiment in a line: Agonist activity at human cloned mu opioid receptor expressed in CHO cells assessed as stimulation of [35S]GTP-gamma-S binding. It is filed as functional, cell-based. The method, boiled down: (§2)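 CHO membranes expressing the relevant human receptor (50-100 µg protein) were exposed to a concentration series of agonist. Incubated 1 h at room temperature, centrifuged, and bound label counted. Potency and efficacy were assessed from stimulation.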

For test [9], the target named is T1, Kappa-type opioid receptor. The experiment in a line: Partial agonist activity at human cloned kappa opioid receptor expressed in CHO cells assessed as stimulation of [35S]GTP-gamma-S binding. It is filed as functional, cell-based. The method, boiled down:
as §2

Test [10] addresses T3, Delta-type opioid receptor. The experiment in a line: Agonist activity at human cloned delta opioid receptor expressed in CHO cells assessed as stimulation of [35S]GTP-gamma-S binding. It is filed as functional, cell-based. The method, boiled down: as §2
The target in test [11] is T2, Mu-type opioid receptor. The experiment in a line: Inhibition of [3H]diprenorphine binding to human cloned mu opioid receptor expressed in CHO cells at 10 uM. It is filed as cell-based. The method, boiled down: as §1
Test [12] deals with T1, Kappa-type opioid receptor. The experiment in a line: Inhibition of [3H]diprenorphine binding to human cloned kappa opioid receptor expressed in CHO cells at 10 uM. It is filed as cell-based. In a few lines: as §1

T1 sequence (P41145 whole entry): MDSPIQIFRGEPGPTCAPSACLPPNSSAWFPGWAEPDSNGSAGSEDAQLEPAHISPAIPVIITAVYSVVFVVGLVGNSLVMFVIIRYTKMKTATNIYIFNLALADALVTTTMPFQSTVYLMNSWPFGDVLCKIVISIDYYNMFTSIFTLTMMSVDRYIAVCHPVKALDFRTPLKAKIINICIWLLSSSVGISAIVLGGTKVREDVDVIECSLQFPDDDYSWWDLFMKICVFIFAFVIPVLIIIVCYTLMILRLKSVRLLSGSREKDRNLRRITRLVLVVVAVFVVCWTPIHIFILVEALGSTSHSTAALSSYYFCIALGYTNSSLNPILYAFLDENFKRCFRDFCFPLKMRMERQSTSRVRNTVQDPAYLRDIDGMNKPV
T3 sequence (P41143 whole entry): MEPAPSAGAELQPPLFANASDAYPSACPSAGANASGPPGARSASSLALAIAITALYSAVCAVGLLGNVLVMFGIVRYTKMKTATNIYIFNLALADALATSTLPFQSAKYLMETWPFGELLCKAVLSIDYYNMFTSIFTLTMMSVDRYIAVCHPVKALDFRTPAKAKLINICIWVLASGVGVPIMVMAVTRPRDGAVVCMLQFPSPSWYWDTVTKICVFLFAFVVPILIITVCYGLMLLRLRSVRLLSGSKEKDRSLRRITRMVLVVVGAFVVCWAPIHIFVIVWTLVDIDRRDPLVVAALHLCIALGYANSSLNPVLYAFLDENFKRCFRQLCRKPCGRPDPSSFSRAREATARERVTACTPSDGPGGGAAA
T2 sequence (P35372 whole entry): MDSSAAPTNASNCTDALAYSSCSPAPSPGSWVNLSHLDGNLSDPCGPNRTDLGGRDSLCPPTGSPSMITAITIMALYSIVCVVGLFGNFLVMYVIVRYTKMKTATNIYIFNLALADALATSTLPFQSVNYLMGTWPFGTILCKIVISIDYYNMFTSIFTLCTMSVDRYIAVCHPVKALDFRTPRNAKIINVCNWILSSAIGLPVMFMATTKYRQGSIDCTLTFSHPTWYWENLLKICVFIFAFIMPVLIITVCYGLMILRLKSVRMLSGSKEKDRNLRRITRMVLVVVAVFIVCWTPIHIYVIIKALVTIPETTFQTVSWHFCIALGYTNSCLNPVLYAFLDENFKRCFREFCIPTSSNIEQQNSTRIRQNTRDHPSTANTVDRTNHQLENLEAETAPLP

What is called Ki is a dissociation constant, usually derived from enzyme kinetics or from competition with a known ligand. In general, IC50 refers to the midpoint of a concentration-inhibition curve. By inhibition is commonly meant the percentage by which the read-out fell short of the control. A high value points to strong suppression. For `C[C@H]1CN2C[C@@H](c3ccccc3)CC[C@H]2C[C@@]1(C)c1cccc(O)c1`, the inhibition constant (Ki) in test [1] was determined as 440 nM; in test [3], 110 nM. In addition, in test [2], the IC50 stood at 110 nM. This molecule came in with an inhibition in test [4] of 51%.

Consider `C[C@H]1CN2C[C@H](c3ccccc3)CC[C@H]2C[C@@]1(C)c1cccc(O)c1`, for which the IC50 is 16 nM in test [5], 0.54 nM in [2] and 1.2 nM in [7]. For the same molecule, the values for the Ki in [3] and in test [6] were 0.62 nM and 31 nM, respectively.

Turning to `C[C@H]1[C@H]2CC[C@@H](c3ccccc3)CN2CC[C@@]1(C)c1cccc(O)c1`, the Ki stood at 16 nM in test [1], 37 nM in [3] and 280 nM in [6]. Further, in test [2], the half-inhibitory concentration (IC50) turned out to be 120 nM.

With `C[C@H]1[C@@H]2CC[C@H](c3ccccc3)CN2CC[C@@]1(C)c1cccc(O)c1`, the Ki turned out to be 100 nM in test [1], 73 nM in test [3] and 190 nM in [6]. In test [2], the IC50 was found to be 150 nM.

As for `C[C@H]1CN2CCCC[C@@H]2C[C@@]1(C)c1cccc(O)c1`, the results for the Ki in test [1] and in test [3] were 520 nM and 710 nM, respectively. In test [4], this molecule showed an inhibition of 40%.

In general, EC50 refers to the midpoint of the concentration-response curve. Regarding `C[C@H]1[C@@H]2CC[C@@H](c3ccccc3)CN2CC[C@@]1(C)c1cccc(O)c1`, the Ki is 65 nM in [1], 0.9 nM in [3] and 2.1 nM in [6]. In addition, the EC50 in test [8] amounted to 53 nM; in test [9] it was 200 nM; in [10], 55 nM.

Turning to `C[C@H]1CN2C[C@@H](c3ccccc3)CC[C@@H]2C[C@@]1(C)c1cccc(O)c1`, the Ki amounted to 1400 nM in test [1] and 430 nM in test [3]. In test [4], this molecule displayed an inhibition of 49%.

`C[C@H]1[C@@H]2CCCCN2CC[C@@]1(C)c1cccc(O)c1`: the results for the Ki in test [1], in test [3] and in test [6] were 69 nM, 120 nM and 220 nM, respectively. The IC50 in [2] stood at 1000 nM.

For `C[C@H]1[C@H]2CC[C@H](c3ccccc3)CN2CC[C@@]1(C)c1cccc(O)c1`, the results for the inhibitory constant (Ki) in test [1], in test [3] and in test [6] were 35 nM, 26 nM and 25 nM, respectively. Further, in test [2], the IC50 is 190 nM.

Turning to `C[C@H]1CN2C[C@H](c3ccccc3)CC[C@@H]2C[C@@]1(C)c1cccc(O)c1`, the Ki in [1] was found to be 430 nM; in test [3], 110 nM; in test [6], 900 nM. Further, the IC50 in test [2] worked out at 210 nM.

For the molecule `C[C@H]1[C@H]2CCCCN2CC[C@@]1(C)c1cccc(O)c1`, in [1], the inhibition constant (Ki) was 520 nM. Further, the inhibition in test [4] came out at 47%; in [11], 43%.

For the molecule `C[C@H]1CN2CCCC[C@H]2C[C@@]1(C)c1cccc(O)c1`, the inhibition stood at 44% in [12] and 37% in test [4]. Further, the Ki in [3] was 940 nM.
